Values after ≈ are worked out from the molar mass of the structure shown.
How the values were obtained:
Aspergillus flavus [1] = test: Antifungal activity against Aspergillus flavus NCIM No.524 by serial plate dilution method; type: functional
[2] = system: Trichophyton mentagrophytes; test: Antifungal activity against Trichophyton mentagrophytes assessed as zone of inhibition by serial plate dilution method; type: functional
In short: (§1)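 Sabouraud agar (peptone, D-glucose, agar; pH 5.7), 20 ml per dish, lawned with a saline spore suspension from a loopful of fungus. Excess decanted, plates dried 1 h at 37 °C. Wells punched and compounds in DMSO added, DMSO as control. Triplicate plates, 37 °C for 3-4 days; inhibition-zone diameter measured.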

Pseudomonas aeruginosa [3] = test: Antibacterial activity against Pseudomonas aeruginosa ATTC 27853 after 16 to 18 hrs by serial plate dilution method; type: functional; details: ATCC27853
In short: (§2)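 MIC by broth serial dilution: compound serially diluted in Mueller-Hinton broth, tubes adjusted to […] with phosphate buffer. Standardized bacterial suspension inoculated, incubated 16-18 h at 37 °C. MIC read as the lowest concentration with no visible growth.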

Aspergillus fumigatus [4] = test: Antifungal activity against Aspergillus fumigatus NCIM No.902 assessed as zone of inhibition by serial plate dilution method; type: functional; in short: as §1
Aspergillus fumigatus [5] = test: Antifungal activity against Aspergillus fumigatus NCIM No.902 by serial plate dilution method; type: functional
Bacillus subtilis [6] = test: Antibacterial activity against Bacillus subtilis after 16 to 18 hrs by serial plate dilution method; type: functional; in short: as §2
[7] = system: Trichophyton mentagrophytes; test: Antifungal activity against Trichophyton mentagrophytes by serial plate dilution method; type: functional
Talaromyces marneffei [8] = test: Antifungal activity against Penicillium marneffei assessed as zone of inhibition by serial plate dilution method; type: functional; in short: as §1
Escherichia coli [9] = test: Antibacterial activity against Escherichia coli ATTC 25922 after 16 to 18 hrs by serial plate dilution method; type: functional; details: ATCC25922; in short: as §2
Staphylococcus aureus [10] = test: Antibacterial activity against Staphylococcus aureus ATTC 25923 after 16 to 18 hrs by serial plate dilution method; type: functional; in short: as §2
Talaromyces marneffei [11] = test: Antifungal activity against Penicillium marneffei by serial plate dilution method; type: functional
Pseudomonas aeruginosa [12] = test: Antibacterial activity against Pseudomonas aeruginosa ATTC 27853 assessed as zone of inhibition after 16 to 18 hrs by serial plate dilution method; type: functional, ATCC27853
In short: (§3)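 Agar well diffusion: 20 ml agar per dish seeded with bacterial suspension, excess decanted, dishes held 1 h at 37 °C. Wells punched, compounds in DMSO added at their MIC levels, DMSO wells as control. Zone of inhibition measured.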

Staphylococcus aureus [13] = test: Antibacterial activity against Staphylococcus aureus ATTC 25923 assessed as zone of inhibition after 16 to 18 hrs by serial plate dilution method; type: functional; in short: as §3
Bacillus subtilis [14] = test: Antibacterial activity against Bacillus subtilis assessed as zone of inhibition after 16 to 18 hrs by serial plate dilution method; type: functional; in short: as §3
Escherichia coli [15] = test: Antibacterial activity against Escherichia coli ATTC 25922 assessed as zone of inhibition after 16 to 18 hrs by serial plate dilution method; type: functional, ATCC25922; in short: as §3
Aspergillus flavus [16] = test: Antifungal activity against Aspergillus flavus NCIM No.524 assessed as zone of inhibition by serial plate dilution method; type: functional; in short: as §1

Compound	MIC (Aspergillus flavus [1])	MIC (Pseudomonas aeruginosa [3])	MIC (Aspergillus fumigatus [5])	MIC (Bacillus subtilis [6])	MIC [7]	MIC (Escherichia coli [9])	MIC (Staphylococcus aureus [10])	MIC (Talaromyces marneffei [11])	inhibition zone (IZ) [2]	inhibition zone (IZ) (Aspergillus fumigatus [4])	inhibition zone (IZ) (Talaromyces marneffei [8])	inhibition zone (IZ) (Pseudomonas aeruginosa [12])	inhibition zone (IZ) (Staphylococcus aureus [13])	inhibition zone (IZ) (Bacillus subtilis [14])	inhibition zone (IZ) (Escherichia coli [15])	inhibition zone (IZ) (Aspergillus flavus [16])
Cc1cc(C2CCCCC2)n(O)c(=O)c1.NCCO [CICLOPIROX OLAMINE]	6.25 µg/mL		6.25 µg/mL		6.25 µg/mL			6.25 µg/mL	16 mm	16 mm	16 mm					16 mm
O=C(O)c1cn(C2CC2)c2cc(N3CCNCC3)c(F)cc2c1=O [CIPROFLOXACIN]				1.56 µg/mL (≈ 4.71 µM)								16 mm	16 mm	21 mm	16 mm	
O=[N+]([O-])c1ccc(-c2csc(N/N=C/c3cc(Cl)cc(Cl)c3Cl)n2)cc1	25 µg/mL (≈ 58.5 µM)	25 µg/mL (≈ 58.5 µM)	25 µg/mL (≈ 58.5 µM)	6.25 µg/mL (≈ 14.6 µM)	25 µg/mL (≈ 58.5 µM)	25 µg/mL (≈ 58.5 µM)	6.25 µg/mL (≈ 14.6 µM)	25 µg/mL (≈ 58.5 µM)	<10 mm	<10 mm	<10 mm	<10 mm	16 mm	16 mm	<10 mm	<10 mm
COc1ccc(-c2csc(N/N=C/c3cc(Cl)cc(Cl)c3Cl)n2)cc1	25 µg/mL (≈ 60.6 µM)	25 µg/mL (≈ 60.6 µM)	25 µg/mL (≈ 60.6 µM)	25 µg/mL (≈ 60.6 µM)	12.5 µg/mL (≈ 30.3 µM)	25 µg/mL (≈ 60.6 µM)	25 µg/mL (≈ 60.6 µM)	25 µg/mL (≈ 60.6 µM)	11 mm	<10 mm	<10 mm	<10 mm	<10 mm	<10 mm	<10 mm	<10 mm
CSc1ccc(-c2csc(-c3cc(Cl)cc(Cl)c3Cl)n2)cc1	12.5 µg/mL (≈ 32.3 µM)	6.25 µg/mL (≈ 16.2 µM)	12.5 µg/mL (≈ 32.3 µM)	6.25 µg/mL (≈ 16.2 µM)	12.5 µg/mL (≈ 32.3 µM)	6.25 µg/mL (≈ 16.2 µM)	6.25 µg/mL (≈ 16.2 µM)	25 µg/mL (≈ 64.6 µM)	11 mm	11 mm	<10 mm	16 mm	16 mm	16 mm	16 mm	11 mm
COc1ccc(-c2csc(-c3cc(Cl)cc(Cl)c3Cl)n2)cc1	25 µg/mL (≈ 67.4 µM)	12.5 µg/mL (≈ 33.7 µM)	25 µg/mL (≈ 67.4 µM)	12.5 µg/mL (≈ 33.7 µM)	25 µg/mL (≈ 67.4 µM)	6.25 µg/mL (≈ 16.9 µM)	12.5 µg/mL (≈ 33.7 µM)	25 µg/mL (≈ 67.4 µM)	<10 mm	<10 mm	<10 mm	11 mm	11 mm	11 mm	16 mm	<10 mm

Continued by falling MIC (Aspergillus flavus [1]), values first:

MIC (Aspergillus flavus [1])	MIC (Pseudomonas aeruginosa [3])	MIC (Aspergillus fumigatus [5])	MIC (Bacillus subtilis [6])	MIC [7]	MIC (Escherichia coli [9])	MIC (Staphylococcus aureus [10])	MIC (Talaromyces marneffei [11])	Compound	inhibition zone (IZ) [2]	inhibition zone (IZ) (Aspergillus fumigatus [4])	inhibition zone (IZ) (Talaromyces marneffei [8])	inhibition zone (IZ) (Pseudomonas aeruginosa [12])	inhibition zone (IZ) (Staphylococcus aureus [13])	inhibition zone (IZ) (Bacillus subtilis [14])	inhibition zone (IZ) (Escherichia coli [15])	inhibition zone (IZ) (Aspergillus flavus [16])
25 µg/mL (≈ 66.6 µM)	6.25 µg/mL (≈ 16.7 µM)	6.25 µg/mL (≈ 16.7 µM)	25 µg/mL (≈ 66.6 µM)	6.25 µg/mL (≈ 16.7 µM)	6.25 µg/mL (≈ 16.7 µM)	12.5 µg/mL (≈ 33.3 µM)	25 µg/mL (≈ 66.6 µM)	Clc1ccc(-c2csc(-c3cc(Cl)cc(Cl)c3Cl)n2)cc1	16 mm	16 mm	<10 mm	16 mm	11 mm	<10 mm	16 mm	<10 mm
25 µg/mL (≈ 69.1 µM)	12.5 µg/mL (≈ 34.6 µM)	25 µg/mL (≈ 69.1 µM)	6.25 µg/mL (≈ 17.3 µM)	25 µg/mL (≈ 69.1 µM)	25 µg/mL (≈ 69.1 µM)	6.25 µg/mL (≈ 17.3 µM)	25 µg/mL (≈ 69.1 µM)	Clc1cc(Cl)c(Cl)c(-c2nc(CN3CCCCC3)cs2)c1	<10 mm	<10 mm	<10 mm	11 mm	16 mm	16 mm	<10 mm	<10 mm
12.5 µg/mL (≈ 28.3 µM)	6.25 µg/mL (≈ 14.1 µM)	12.5 µg/mL (≈ 28.3 µM)	6.25 µg/mL (≈ 14.1 µM)	12.5 µg/mL (≈ 28.3 µM)	6.25 µg/mL (≈ 14.1 µM)	6.25 µg/mL (≈ 14.1 µM)	12.5 µg/mL (≈ 28.3 µM)	NC(=O)c1cc(-c2csc(N/N=C/c3cc(Cl)cc(Cl)c3Cl)n2)ccc1O	11 mm	11 mm	11 mm	16 mm	16 mm	16 mm	16 mm	11 mm
6.25 µg/mL (≈ 16.3 µM)	12.5 µg/mL (≈ 32.6 µM)	6.25 µg/mL (≈ 16.3 µM)	12.5 µg/mL (≈ 32.6 µM)	6.25 µg/mL (≈ 16.3 µM)	12.5 µg/mL (≈ 32.6 µM)	25 µg/mL (≈ 65.2 µM)	6.25 µg/mL (≈ 16.3 µM)	Clc1cc(Cl)c(Cl)c(/C=N/Nc2nc(-c3cccnc3)cs2)c1	16 mm	16 mm	16 mm	11 mm	<10 mm	10 mm	11 mm	16 mm
6.25 µg/mL (≈ 13.6 µM)	25 µg/mL (≈ 54.5 µM)	6.25 µg/mL (≈ 13.6 µM)	6.25 µg/mL (≈ 13.6 µM)	6.25 µg/mL (≈ 13.6 µM)	25 µg/mL (≈ 54.5 µM)	6.25 µg/mL (≈ 13.6 µM)	6.25 µg/mL (≈ 13.6 µM)	Clc1cc(Cl)c(Cl)c(/C=N/Nc2nc(-c3ccc(-c4ccccc4)cc3)cs2)c1	16 mm	16 mm	16 mm	<10 mm	16 mm	16 mm	<10 mm	16 mm
6.25 µg/mL (≈ 18.3 µM)	25 µg/mL (≈ 73.2 µM)	6.25 µg/mL (≈ 18.3 µM)	12.5 µg/mL (≈ 36.6 µM)	6.25 µg/mL (≈ 18.3 µM)	12.5 µg/mL (≈ 36.6 µM)	12.5 µg/mL (≈ 36.6 µM)	6.25 µg/mL (≈ 18.3 µM)	Clc1cc(Cl)c(Cl)c(-c2nc(-c3cccnc3)cs2)c1	16 mm	16 mm	16 mm	<10 mm	11 mm	11 mm	11 mm	16 mm

Source: ChEMBL document CHEMBL1149778, “Synthesis of some novel 2,4-disubstituted thiazoles as possible antimicrobial agents” (2008)
